ChEMBL document CHEMBL4007382 (Eur J Med Chem, 2017)

Key:
[1] = molecular target: Acetylcholinesterase (Electrophorus electricus, UniProt O42275); test: Inhibition of electric eel AChE using S-acetylthiocholine iodide as substrate preincubated for 60 mins followed by substrate addition measured after 5 mins by Ellman's method
[2] = molecular target: Cholinesterase (Equus caballus, UniProt P81908); test: Inhibition of equine serum BuChE using S-butyrylthiocholine iodide as substrate preincubated for 60 mins followed by substrate addition measured after 5 mins by Ellman's method
Outline: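 Equine serum BChE (0.1 U/mL) in 100 mM sodium phosphate, pH 8, was preincubated at 37°C for 60 min with seven inhibitor concentrations (top 1×10^-5 M; stocks in acetonitrile:water 1:9). Added mix contained BTCh 2.5 mM and DTNB 3.4 mM. A412 was read for 5 min at 37°C, with enzyme-free blank subtracted. Triplicates.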

Acetylcholinesterase, sequence (O42275 whole entry): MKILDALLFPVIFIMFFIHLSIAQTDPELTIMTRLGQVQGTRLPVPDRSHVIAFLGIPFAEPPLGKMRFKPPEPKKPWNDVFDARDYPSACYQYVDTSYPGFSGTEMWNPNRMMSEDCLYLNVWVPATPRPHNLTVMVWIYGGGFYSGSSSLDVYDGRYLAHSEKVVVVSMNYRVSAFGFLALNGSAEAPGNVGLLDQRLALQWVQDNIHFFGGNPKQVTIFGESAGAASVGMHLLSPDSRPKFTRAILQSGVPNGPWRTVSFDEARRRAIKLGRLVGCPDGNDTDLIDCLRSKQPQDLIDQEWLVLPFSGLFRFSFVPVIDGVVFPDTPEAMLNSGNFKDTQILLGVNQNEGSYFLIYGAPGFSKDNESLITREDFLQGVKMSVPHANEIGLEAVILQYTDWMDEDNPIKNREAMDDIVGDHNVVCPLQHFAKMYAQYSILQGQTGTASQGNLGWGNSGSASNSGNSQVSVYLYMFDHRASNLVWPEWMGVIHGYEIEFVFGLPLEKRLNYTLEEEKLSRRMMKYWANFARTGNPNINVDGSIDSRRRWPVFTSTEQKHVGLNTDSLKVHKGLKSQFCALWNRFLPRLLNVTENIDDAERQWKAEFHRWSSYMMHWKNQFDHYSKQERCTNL
Cholinesterase, sequence (P81908 whole entry): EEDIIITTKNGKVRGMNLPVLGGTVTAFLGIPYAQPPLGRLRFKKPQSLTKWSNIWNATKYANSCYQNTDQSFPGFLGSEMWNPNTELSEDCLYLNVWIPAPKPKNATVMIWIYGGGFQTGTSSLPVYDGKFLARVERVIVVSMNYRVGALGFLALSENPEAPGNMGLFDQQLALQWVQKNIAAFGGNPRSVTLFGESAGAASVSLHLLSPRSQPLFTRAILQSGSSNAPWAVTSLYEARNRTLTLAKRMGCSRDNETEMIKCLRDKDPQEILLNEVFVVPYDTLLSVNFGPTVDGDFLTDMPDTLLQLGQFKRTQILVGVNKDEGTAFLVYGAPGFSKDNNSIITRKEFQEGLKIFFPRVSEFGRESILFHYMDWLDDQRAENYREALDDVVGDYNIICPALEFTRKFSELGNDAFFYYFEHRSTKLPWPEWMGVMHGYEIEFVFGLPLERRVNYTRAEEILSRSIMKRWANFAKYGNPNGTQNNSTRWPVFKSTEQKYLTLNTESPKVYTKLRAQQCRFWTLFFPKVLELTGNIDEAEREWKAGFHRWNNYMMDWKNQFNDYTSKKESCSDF

Row | Structure (SMILES) | IC50 [1] | IC50 [2]
1 | CCN(C)C(=O)Oc1cc(OC(=O)N(C)CC)cc(C(O)CNC(C)(C)C)c1 (stereo not given) | > 100 µM | 0.113 µM
2 | CN(C)C(=O)Oc1cc(OC(=O)N(C)C)cc(C(O)CN2CCCCC2)c1 (stereo not given) | > 100 µM | 0.1 µM
3 | CN(C)C(=O)Oc1cc(OC(=O)N(C)C)cc(C(O)CNC2CCCCC2)c1 (stereo not given) | > 100 µM | 0.224 µM
4 | CCN(C)C(=O)Oc1cc(OC(=O)N(C)CC)cc(C(O)CN2CCCCC2)c1 (stereo not given) | > 100 µM | 0.108 µM
5 | CN(C)C(=O)Oc1cc(OC(=O)N(C)C)cc(C(O)CNc2ccc(I)cc2)c1 (stereo not given) | > 100 µM | 4.7 µM
6 | CN(C)C(=O)Oc1cc(OC(=O)N(C)C)cc(C(O)CNC(C)(C)c2ccccc2)c1 (stereo not given) | > 100 µM | 0.476 µM
7 | CN(C)C(=O)Oc1cc(OC(=O)N(C)C)cc(C(O)CNc2ccccc2)c1 (stereo not given) | > 100 µM | 2.4 µM
8 | C#Cc1cccc(NCC(O)c2cc(OC(=O)N(C)C)cc(OC(=O)N(C)C)c2)c1 (stereo not given) | > 100 µM | 0.686 µM
9 | CN(C)C(=O)Oc1cc(OC(=O)N(C)C)cc(C(O)CNC2CCCC2)c1 (stereo not given) | 65.9 µM | 0.13 µM
10 | CN(C)C(=O)Oc1cc(OC(=O)N(C)C)cc(C(O)CN2CCCC2)c1 (stereo not given) | 41.3 µM | 0.253 µM
